Hits are enriched below; roughly 1.7% of the tested compounds scored in any of these assays.
Statin myotox sup – suppressors of statin myotoxicity in C2C12 myotubes, primary screen, cell-based, single point, plate reader; hit rate 0.78% among 330,000; rescue of ATP level, % at 7.49 µM; C2C12 myotubes + simvastatin, ATP luminescence, 48 h; scaled: DMSO 0, geranylgeraniol control 100;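 active means mean ATP rescue above about 67%, or every replicate alone reaching that limit, limit read from the data, passing the limit was not always enough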;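 further: myotubes were challenged with 10 µM simvastatin during compound exposure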
Vif imaging – HIV Vif self-association inhibitors, primary screen, imaging, HEK293T, single point. HEK293T cells, Vif self-association by quenched fluorescence, 24 h. inhibition, % at 7.49 µM. hit rate 0.35% among 340,000. AID 602346, 2012; in the data active means inhibition above about 50%, passing the limit was not always enough
SR-BI DiI inh – inhibitors of SR-BI mediated HDL lipid uptake, primary screen, ldlA[mSR-BI] cells, fluorescence, single point | Scavenger receptor class B member 1 (Mus musculus), Q61009 | ldlA[mSR-BI] CHO cells, DiI-HDL uptake fluorescence, 3 h | inhibition, % at 12.5 µM | hit rate 0.96% among 320,000 | AID 488896, 2010;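 active means mean replicate inhibition of at least 70% and a set share of replicates each scoring 70 or more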;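 further: 0% = median of neutral control wells and 100% = median of positive control wells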
Target sequence (Q61009 whole entry, looked up): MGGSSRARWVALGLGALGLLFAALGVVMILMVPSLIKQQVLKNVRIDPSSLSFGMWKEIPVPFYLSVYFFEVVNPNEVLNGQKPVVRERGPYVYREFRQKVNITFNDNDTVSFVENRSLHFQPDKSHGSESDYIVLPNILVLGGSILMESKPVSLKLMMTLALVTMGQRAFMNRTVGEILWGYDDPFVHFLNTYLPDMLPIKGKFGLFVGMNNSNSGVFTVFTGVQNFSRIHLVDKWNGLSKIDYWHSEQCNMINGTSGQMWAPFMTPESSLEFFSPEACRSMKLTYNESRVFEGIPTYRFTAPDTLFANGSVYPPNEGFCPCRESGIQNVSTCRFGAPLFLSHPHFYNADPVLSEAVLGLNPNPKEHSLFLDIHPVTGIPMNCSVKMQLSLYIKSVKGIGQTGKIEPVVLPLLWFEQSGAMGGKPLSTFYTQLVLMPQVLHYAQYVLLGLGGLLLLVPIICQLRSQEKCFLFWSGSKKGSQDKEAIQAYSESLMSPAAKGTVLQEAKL
SR-BI DiI-HDL act – activators of SR-BI mediated DiI-HDL uptake, primary screen, ldlA[mSR-BI] CHO cells, DiI fluorescence; 3 h; 100 = double the neutral-control signal; hit rate 0.096% among 320,000; activation, % at 12.5 µM;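 active means mean replicate activation of at least 60% and every replicate at or above 60%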;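 further: 0% = median plate neutral-control signal and 100% = twice that signal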
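Test system: SR-BI-overexpressing, LDLR-lacking CHO cells; Also added: labelled HDL, 10 µg/mL; Measured by: bottom-read cell fluorescence after medium removal, ex 550/em 595 nm; Timing: 3 h uptake period with compound, 37 °C; Buffer or medium: F12, 0.5% BSA, 25 mM HEPES; Doses: single compound concentration, delivered by pin transfer.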
* = called active by the depositor; ? = inconclusive; . = no result given; ! = not confirmed by another sample.

SMILES | Statin myotox sup | Vif imaging | SR-BI DiI inh | SR-BI DiI-HDL act
CCCC(=O)NC1=C(Cl)C(=O)c2ccccc2C1=O | . | 98* | -22 | 22
O=C(CSc1nnc(CNc2ccc(F)cc2)o1)c1ccccc1 | . | 62* | -1 | 1
C[C@H](CO)N1C[C@H](C)[C@H](CN(C)Cc2cccc(C(F)(F)F)c2)Oc2ncc(C#CCN(C)C)cc2C1=O | -1 | . | . | .
CC(=O)c1cnn(-c2ccccc2)c1C | 3 | -23 | -18 | 18
Cc1nn(-c2ccccc2)c2nc(-c3cccs3)cc(C(=O)NN)c12 | . | . | 84* | -84
C[C@@H]1CN([C@H](C)CO)C(=O)Cc2cc(NS(=O)(=O)c3ccc(Cl)cc3)ccc2O[C@@H]1CN(C)CC1CCCCC1 | 49 | . | . | .
CC1(C)CC(NC(=O)CCC2CCCC2)CC(C)(C)N1 | 106* | 37 | -21 | 21
O=C1Nc2ccc(Br)cc2/C1=C/C(=O)c1ccc2c(c1)OCO2 | . | -13 | 75* | -75
CCCC(=O)Nc1ccc2c(c1)C(=O)N(C)C[C@@H](OC)[C@@H](C)CN(Cc1nccs1)[C@@H](C)CO2 | 1 | . | . | .
Cc1cc(C)c(C)c(S(=O)(=O)N2CCN(c3ccccn3)CC2)c1C | 3 | -9 | 38 | -38
CCNC(=O)C1CC(=O)N(Cc2ccc3c(c2)OCO3)C(=Nc2ccc(F)cc2)S1 (configuration not stated) | ? | -7 | -11 | 11
CN(C)C(=O)[C@H]1[C@H](CO)[C@H]2Cn3c(ccc(-c4ccccc4F)c3=O)[C@@H]1N2C(=O)c1cccnc1 | 6 | . | . | .
O=[N+]([O-])c1ccc(O)c(-c2nc(-c3ccccc3)c(-c3cccs3)[nH]2)c1 | . | -11 | 84* | -84
O=C(Nc1ccccc1)N1CCCCN2[C@H](C1)[C@H](c1ccc(Br)cc1)[C@@H]2CO | 95* | . | . | .
COc1ccc(S(=O)(=O)Nc2ccc3c(c2)C(=O)N([C@H](C)CO)C[C@@H](C)[C@H](CN(C)S(=O)(=O)c2ccc(F)cc2)OCCCC[C@H](C)O3)cc1 | 159* | . | . | .
O=C(NCc1cccnc1)C1CC(=O)N(CCc2ccccc2)C1 (configuration not stated) | 133* | -5 | -9 | 9
C[C@H](CO)N1C[C@H](C)[C@@H](CN(C)Cc2ccc(Cl)c(Cl)c2)Oc2ccc(NC(=O)Cc3ccccc3)cc2CC1=O | 86* | . | . | .
O=C(C[C@H]1C=C[C@H](NS(=O)(=O)c2ccc(F)cc2)[C@@H](CO)O1)N1CCC(Cc2ccccc2)CC1 | 23 | . | . | .
COc1cccc(S(=O)(=O)N(C)C[C@H]2OCc3ccccc3-c3c(n(C)c4ccccc34)C(=O)N([C@H](C)CO)C[C@H]2C)c1 | 80* | . | . | .
CCOc1ccccc1NC(=O)c1ccccc1-c1ccccc1 | 16 | -2 | 26 | -26
COc1cccc(-c2nc(NC(C)(C)C)c3ccccc3n2)c1O | -13 | -9 | 84* | -84
Cc1ccc(C)c(OC(=O)c2cccnc2Cl)c1C | -1 | -5 | -317 | 317*
COc1cc(C2=NOC(C(=O)N3CCCCCC3)C2)cc(OC)c1OC (configuration not stated) | . | 8 | 10 | -10
COC(=O)Cn1cc(C(=O)OC)c2ccccc21 | 98* | 12 | -15 | 15
COc1cccc(-c2nnc(SCC(=O)N3CCCc4ccccc43)o2)c1 | 98* | 3 | . | .
SMILES | Statin myotox sup | Vif imaging | SR-BI DiI inh | SR-BI DiI-HDL act
C[C@H](O)C#Cc1cnc2c(c1)C(=O)N([C@H](C)CO)C[C@H](C)[C@H](CN(C)C(=O)c1ccccc1)O2 | 11 | . | . | .
Cn1ncc(C#N)c1/N=C/N1CCOCC1 | 117* | -5 | -15 | 15
COc1ccc(NC(=O)Nc2cccc3c2O[C@@H](CN(C)C(=O)Nc2ccc(OC)cc2)[C@H](C)CN([C@@H](C)CO)C3=O)cc1 | 18 | . | . | .
O=C(NC1CCCC1)N[C@@H]1CC[C@H](CC(=O)N2CCOCC2)O[C@@H]1CO | 0 | . | . | .
O=C(c1ccccc1)N1N=C(c2ccccc2)CC1c1ccccc1O (configuration not stated) | . | -2 | -16 | 16
O=C(CCc1ccccc1)Nc1ccc(N2CCOCC2)cc1 | -4 | 12 | 17 | -17
COc1ccc(CN(C)C[C@@H]2OCCCC[C@H](C)Oc3ccc(NC(=O)Nc4ccc(F)cc4)cc3C(=O)N([C@@H](C)CO)C[C@H]2C)cc1 | -166 | . | . | .
Cc1cccc(/C=N\NC(=O)c2ccc(Cl)cc2)c1O | . | 3 | 141* | -141
Cc1cc(/C=C(\C#N)c2nc3ccccc3[nH]2)c(C)n1C | . | -7 | 28 | -28
C[C@H]1CN([C@@H](C)CO)C(=O)Cc2cc(NC(=O)CCCCCC(=O)Nc3ccccc3N)ccc2O[C@H]1CN(C)Cc1ccc(-c2ccccc2)cc1 | 142* | . | . | .
COc1ccc(C)cc1Nc1n[n+](-c2ccccc2)c(-c2cc([N+](=O)[O-])cc(OC)c2O)s1 | -7 | -1 | 95* | -95
Cc1cc(-n2c(C)cc(C(=O)COC(=O)CN=C3NS(=O)(=O)c4ccccc43)c2C)no1 | . | 16 | 20 | -20
COc1cc(/C=C(\C#N)c2nc3ccccc3[nH]2)ccc1Oc1ccc([N+](=O)[O-])cn1 | -1 | -26 | 74* | -74
Cc1c(NC(=O)c2cc3ccccc3o2)c(=O)n(-c2ccccc2)n1C | -4 | 1 | -5 | 5
COc1ccc(/C=C/C(=O)Nc2cccc(N3CCOCC3)c2)cc1OC | . | -2 | 76* | -76
Cc1ccc(NC(=O)CN(C)CC(=O)Nc2c(C)cccc2C)c(Br)c1 | 97* | 5 | 16 | -16
O=C(CSc1nccn1-c1ncc(C(F)(F)F)cc1Cl)c1ccc(Cl)cc1 | 95* | 13 | 5 | -5
O=C(CC1CC1)N1CC[C@@H]2[C@H]1c1cc(-c3ccccc3)ccc1N[C@@H]2CO | 10 | . | . | .
Cc1cc(NC(=O)COC(=O)C2CCN(C(=O)c3ccc(Cl)cc3)CC2)no1 | 111* | 7 | -25 | 25
O=c1cc(N2CCOCC2)[nH]c(=O)n1C1CCCCC1 | 122* | 2 | 2 | -2
COc1ccc(Nc2nc(-c3cccc(OC)c3O)nc3ccccc23)cc1 | -22 | -4 | 83* | -83
Cc1ccc(O)c(NC(=O)c2cc(-c3cccs3)on2)c1 | 213* | 8 | -2 | 2
CC(=O)N(C)C[C@@H]1Oc2ncc(-c3cncnc3)cc2C(=O)N([C@H](C)CO)C[C@@H]1C | -8 | . | . | .
Cc1ccc(-c2nc3ncccc3o2)cc1N | 7 | -2 | -21 | 21
COc1ccc(C(=O)N/N=C/c2c(C)nn(-c3ccccc3)c2OC)cc1 | . | 0 | 71* | -71
N#C/C(=C\C1=C(N2CCOCC2)C(=C\c2ccc(Cl)cc2)/CC1)C(=O)Nc1ccccc1F | . | -1 | 37 | -37
